Published values of several laboratories.
PIK3CA C420R: Phosphatidylinositol 4,5-bisphosphate 3-kinase catalytic subunit alpha isoform (PIK3CA, Homo sapiens, UniProt P42336, C420R)
PIK3CA Q546K: Phosphatidylinositol 4,5-bisphosphate 3-kinase catalytic subunit alpha isoform (PIK3CA, Homo sapiens, UniProt P42336, Q546K)
PIK3CA: Phosphatidylinositol 4,5-bisphosphate 3-kinase catalytic subunit alpha isoform (PIK3CA, Homo sapiens, UniProt P42336)
PIK3CA H1047L: Phosphatidylinositol 4,5-bisphosphate 3-kinase catalytic subunit alpha isoform (PIK3CA, Homo sapiens, UniProt P42336, H1047L)
PIK3CA M1043I: Phosphatidylinositol 4,5-bisphosphate 3-kinase catalytic subunit alpha isoform (PIK3CA, Homo sapiens, UniProt P42336, M1043I)
PIK3CA E545K: Phosphatidylinositol 4,5-bisphosphate 3-kinase catalytic subunit alpha isoform (PIK3CA, Homo sapiens, UniProt P42336, E545K)

CN(CCCC(F)(F)F)c1nccc(-c2cnn3ncccc23)n1 — remaining binding (PIK3CA C420R; binding; 1 µM): 100%
CCN1CCN(Cc2ccc(C(=O)Nc3ccc(C)c(Oc4ccc5c(c4)CC(=O)N5)c3)cc2C(F)(F)F)CC1 — remaining binding (PIK3CA Q546K; binding, competition with immobilised ligand; 1 µM): 100%
O=C(NCCCN1CCOCC1)c1ccc(Nc2ncc(Cl)c(-c3ccc(Cl)s3)n2)cc1 — remaining binding (PIK3CA; binding, competition with immobilised ligand; 1 µM): 100%
O=C(Nc1c[nH]nc1C(=O)NC1CCNCC1)c1cc(F)cc(F)c1 — remaining binding (PIK3CA C420R; binding, competition with immobilised ligand; 1 µM): 100%
Nc1cnc(N2CCc3cc(S(=O)(=O)Nc4c(F)cc(Cl)cc4F)cc(N4CCCC4=O)c32)nc1 — remaining binding (PIK3CA H1047L; cell-free assay, competition with immobilised ligand; 1 µM): 60%
Nc1ncc2c(n1)-c1c([nH]c3ccc(C#CC4CC4)cc13)CCCC2 — remaining binding (PIK3CA M1043I; binding, competition with immobilised ligand; 1 µM): 62%
Cc1cc(NC(=O)c2cccc(S(F)(F)(F)(F)F)c2)cc(-n2ccn3nc(-c4cccnc4)cc23)c1 — remaining binding (PIK3CA M1043I; cell-free assay, competition with immobilised ligand; 1 µM): 30.3%
CN1CCN(c2ccc(Nc3nccc(-c4cccc([N+](=O)[O-])c4)n3)cc2C(F)(F)F)CC1 — remaining binding (Phosphatidylinositol 4,5-bisphosphate 3-kinase catalytic subunit alpha isoform (PIK3CA, Homo sapiens, UniProt P42336, H1047Y); binding; 10 µM): 27%
CO[C@@H](C)c1c(Nc2ccc([C@H](N(C)C(=O)C3CCS(=O)(=O)CC3)C(F)(F)F)cc2)cnc2cc(Cl)nn12 — remaining binding (PIK3CA E545K; binding, competition with immobilised ligand; 1 µM): 48%
c1cnn2ncc(-c3ccnc(N4CCC45COC5)n3)c2c1 — remaining binding (PIK3CA; binding; 1 µM): 79%
COc1cnc(Nc2cccc(S(N)(=O)=O)c2)nc1N1CCN(c2ccccc2)CC1 — remaining binding (Phosphatidylinositol 4,5-bisphosphate 3-kinase catalytic subunit alpha isoform (PIK3CA, Homo sapiens, UniProt P42336, E542K); binding, competition with immobilised ligand; 1 µM): 93%
CN(C)c1ncnc(-c2ccc3nc(Nc4cc(CN5CCN(C(=O)CC(F)(F)F)CC5)ccn4)[nH]c3c2)c1Cl — remaining binding (PIK3CA E545K; cell-free assay, competition with immobilised ligand; 1 µM): 76%
O=C(c1ccc(Nc2nccc(-c3cc4ccccc4s3)n2)cc1)N1CCC(N2CCCC2)CC1 — remaining binding (PIK3CA Q546K; binding, competition with immobilised ligand; 1 µM): 100%
Cc1cnn2ncc(-c3ccnc(N(C)C)n3)c2c1 — remaining binding (PIK3CA; binding; 1 µM): 100%
O=c1nc(-c2ccccn2)sc2ccccc12 — remaining binding (Phosphatidylinositol 4,5-bisphosphate 3-kinase catalytic subunit alpha isoform (PIK3CA, Homo sapiens, UniProt P42336, E545A); cell-free assay, competition with immobilised ligand; 1 µM): 92%
CC1CCCN1c1nccc(-c2cnn3ncccc23)n1 (centres unmarked) — remaining binding (PIK3CA M1043I; binding; 1 µM): 100%
Cc1c(C(=O)O)cc(-c2ccc(C3CCNCC3)cc2)c2ccc(-c3ccc(C(F)(F)F)cc3)cc12 — remaining binding (PIK3CA M1043I; cell-free assay, competition with immobilised ligand; 1 µM): 100%
F[C@@H]1CCN(c2nccc(-c3cnn4ncccc34)n2)C1 — remaining binding (PIK3CA M1043I; binding; 1 µM): 100%
CN(C(=O)c1ccccc1)c1cc(N(C)c2ccc3c(c2)CCc2ccc(C(=O)NCCN4CCOCC4)cc2C3=O)ccc1F — remaining binding (PIK3CA C420R; cell-free assay, competition with immobilised ligand; 1 µM): 91%
COc1ccnn2ncc(-c3ccnc(N(C)C)n3)c12 — remaining binding (PIK3CA; binding; 1 µM): 100%
O=C(c1ccc(Nc2ncc(Cl)c(-c3ccc(Cl)s3)n2)cc1)N1CCC(N2CCCC2)CC1 — remaining binding (Phosphatidylinositol 4,5-bisphosphate 3-kinase catalytic subunit alpha isoform (PIK3CA, Homo sapiens, UniProt P42336, I800L); binding, competition with immobilised ligand; 1 µM): 92%
N[C@@H]1CCN(c2nccc(-c3cnn4ncccc34)n2)C1 — remaining binding (PIK3CA H1047L; binding; 1 µM): 100%
C=CC(=O)N1CCC(C(=O)NCC(=O)N2CCN(c3nc(-c4cnc(N)nc4C(F)F)nc(N4CCOCC4)n3)CC2)CC1 — remaining binding (PIK3CA M1043I; binding, competition with immobilised ligand; 1 µM): 0%
